The inhibition is the share of the control response that was lost under treatment. As usually defined, the pEC50 is −log10 of the EC50, conventionally taken in molar units.

Each structure is given as a SMILES string. pEC50: −log10 of the molar value. Calls of active or inactive are those of the source. The rule behind the calls is not given here.

Series [1] is described as follows: Therapeutic index, ratio of GI50 for mouse Hepa1c1c7 cells to CD for activation of Nrf2 in mouse Hepa1c1c7 cells assessed as concentration required to 2 fold induction of NQO1 production. It is filed as cell-based. The settings on record: read-out: TI.
Series [2] concerns the target T1, Nuclear factor erythroid 2-related factor 2 (Mus musculus) (UniProt Q60795).
T1 sequence (whole entry): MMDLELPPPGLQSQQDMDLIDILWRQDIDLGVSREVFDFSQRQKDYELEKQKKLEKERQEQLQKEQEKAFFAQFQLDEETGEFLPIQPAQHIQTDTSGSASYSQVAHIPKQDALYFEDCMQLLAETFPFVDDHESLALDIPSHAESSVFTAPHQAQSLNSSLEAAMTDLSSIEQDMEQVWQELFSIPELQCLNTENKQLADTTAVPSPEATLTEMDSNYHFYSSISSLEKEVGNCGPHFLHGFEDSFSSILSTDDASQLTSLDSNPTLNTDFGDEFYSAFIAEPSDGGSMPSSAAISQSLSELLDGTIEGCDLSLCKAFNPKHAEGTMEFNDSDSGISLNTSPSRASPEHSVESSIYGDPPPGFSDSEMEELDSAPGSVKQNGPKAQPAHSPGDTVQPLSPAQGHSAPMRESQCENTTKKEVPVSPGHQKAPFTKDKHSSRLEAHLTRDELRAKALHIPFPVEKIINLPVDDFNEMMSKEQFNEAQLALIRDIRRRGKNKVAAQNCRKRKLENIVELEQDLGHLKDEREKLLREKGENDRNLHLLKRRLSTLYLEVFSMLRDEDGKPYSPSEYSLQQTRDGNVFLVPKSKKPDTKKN
As to the kind of experiment: Activation of Nrf2 in mouse Hepa1c1c7 cells assessed as concentration required to 2 fold induction of NQO1 production after 24 hrs by MTT colorimetric assay. It is filed as cell-based. The method in brief:
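Hepa1c1c7 mouse hepatoma cells exposed to a concentration range for 24 h. NQO1 enzymatic activity measured by colorimetric induction assay. Value reported as CD, the concentration giving a two-fold increase in NQO1 activity.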
Background: Formazan colour is commonly taken as a measure of viable cells.

Series [3] deals with Kelch-like ECH-associated protein 1 (Homo sapiens) (UniProt Q14145). As to the kind of experiment: Binding affinity to kelch domain of Keap1 (unknown origin) using high affinity ETGE motif from Nrf2 unknown origin) at 200 uM by fluorescence polarization assay. For orientation: Polarisation of emitted light reports the rotation of a fluorescent probe.
Kelch-like ECH-associated protein 1 (Homo sapiens), sequence (Q14145 whole entry, the tested form may be a part): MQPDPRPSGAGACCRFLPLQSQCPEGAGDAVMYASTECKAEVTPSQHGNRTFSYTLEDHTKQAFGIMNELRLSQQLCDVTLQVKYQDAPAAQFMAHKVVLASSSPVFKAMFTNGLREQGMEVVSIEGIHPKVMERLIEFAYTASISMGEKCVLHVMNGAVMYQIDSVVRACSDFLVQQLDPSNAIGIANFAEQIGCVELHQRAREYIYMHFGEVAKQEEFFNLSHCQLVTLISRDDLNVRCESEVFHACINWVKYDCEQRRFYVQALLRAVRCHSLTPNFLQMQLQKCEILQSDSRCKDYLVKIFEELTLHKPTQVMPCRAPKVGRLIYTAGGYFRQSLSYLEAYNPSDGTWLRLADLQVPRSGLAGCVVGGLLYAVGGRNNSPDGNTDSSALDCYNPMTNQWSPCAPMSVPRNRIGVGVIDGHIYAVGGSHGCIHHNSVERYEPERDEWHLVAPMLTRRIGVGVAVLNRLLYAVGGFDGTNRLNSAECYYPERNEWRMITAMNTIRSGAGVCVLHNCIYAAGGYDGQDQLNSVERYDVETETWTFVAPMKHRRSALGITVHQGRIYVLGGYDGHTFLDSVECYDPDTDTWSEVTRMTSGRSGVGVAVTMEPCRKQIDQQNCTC
The species named for series [4] is Mus musculus. The series is described as follows: Increase of Nrf2 protein level in mouse Hepa1c1c7 cells at 10 uM after 3 to 6 hrs by Western blot analysis. It is filed as functional, cell-based. In a few lines: (§1)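 Hepa1c1c7 cells incubated with test compounds at 10 µM for various exposure times, up to 24 h. Nrf2, HO-1 and NQO1 protein levels assessed by Western blot.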
(In general: In western blotting, separated proteins are transferred to a membrane and probed.)

For series [5], the target named is T2, Keap1/Nrf2 (Homo sapiens) (UniProt Q16236+Q14145). The series is described as follows: Inhibition of mCherry labeled Keap1 interaction to ETGE motif from Nrf2 in human HEK293 cells at 10 uM by FRET based assay. It is filed as cell-based. In a few lines: (§2)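 HEK293 cells were co-transfected with EGFP-Nrf2 and Keap1-mCherry. Each cell was imaged by FLIM twice: once basal and once 1 h after 10 µM compound. EGFP lifetime and FRET efficiency were calculated in the cytoplasm. High- and low-FRET-efficiency populations were scored to distinguish DLG-dependent binding from ETGE-dependent binding.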
T2 sequence (Q14145 whole entry, looked up): as the sequence (Q14145 whole entry, the tested form may be a part) above
T2 sequence (Q16236 whole entry, looked up): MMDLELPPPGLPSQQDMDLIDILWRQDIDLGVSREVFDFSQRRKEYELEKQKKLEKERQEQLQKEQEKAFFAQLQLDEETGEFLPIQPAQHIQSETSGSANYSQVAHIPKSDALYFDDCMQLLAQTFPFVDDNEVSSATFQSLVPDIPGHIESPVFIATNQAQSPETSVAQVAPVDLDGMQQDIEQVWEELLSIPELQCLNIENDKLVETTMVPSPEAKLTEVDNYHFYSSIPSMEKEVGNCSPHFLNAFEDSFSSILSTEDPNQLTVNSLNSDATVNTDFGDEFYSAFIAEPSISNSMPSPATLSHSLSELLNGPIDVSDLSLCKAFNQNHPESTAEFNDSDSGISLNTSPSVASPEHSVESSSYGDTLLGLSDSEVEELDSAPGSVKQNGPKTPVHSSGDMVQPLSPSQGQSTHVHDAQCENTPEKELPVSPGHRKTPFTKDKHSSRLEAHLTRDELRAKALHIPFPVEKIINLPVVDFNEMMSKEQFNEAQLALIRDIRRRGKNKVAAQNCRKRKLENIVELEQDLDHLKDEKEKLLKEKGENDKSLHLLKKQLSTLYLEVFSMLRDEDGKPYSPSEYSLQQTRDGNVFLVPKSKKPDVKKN

Series [6] in a line: Cytotoxicity against mouse Hepa1c1c7 cells assessed as cell viability at 200 uM after 24 to 48 hrs by SRB assay. It is filed as cell-based. Particulars: read-out: Activity. In a few lines:
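Hepa1c1c7 cells exposed to compounds at up to 200 µM for 24 and 48 h. Viability determined by sulforhodamine B assay.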

Series [7] concerns the target T2, Keap1/Nrf2 (Homo sapiens). As to the kind of experiment: Inhibition of kelch domain of Keap1 (unknown origin) interaction to high affinity ETGE motif from Nrf2 unknown origin) at 100 uM by fluorescence polarization assay. It is filed as protein assay. The method in brief:
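Fluorescence polarization competition. Keap1 Kelch domain with fluorescein-labelled ETGE peptide FITC-β-DEETGEF-OH (β = β-alanine). Displacement measured with a fixed 100 µM inhibitor; percent inhibition reported.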

The target in series [8] is T1, Nuclear factor erythroid 2-related factor 2 (Mus musculus). The series is described as follows: Activation of Nrf2 in mouse Hepa1c1c7 cells assessed as induction of NQO1 production at 10 uM after 24 hrs by MTT colorimetric assay relative to control. It is filed as cell-based. In a few lines: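 Hepa1c1c7 mouse hepatoma cells treated at a fixed 10 µM for 24 h. NQO1 enzyme activity read by colorimetric induction assay and expressed as fold induction over control.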

The species entered for series [9] is Mus musculus. As to the kind of experiment: Increase of Nrf2 protein level in mouse Hepa1c1c7 cells at 10 uM after 24 hrs by Western blot analysis. It is filed as functional, cell-based. In a few lines:
as §1

The target in series [10] is T2, Keap1/Nrf2 (Homo sapiens). As to the kind of experiment: Inhibition of kelch domain of Keap1 (unknown origin) interaction to high affinity ETGE motif from Nrf2 unknown origin) in presence of 0 to 1 % v/v Triton X100 by fluorescence polarization assay. It is filed as protein assay.
The next series deals with Keap1/Nrf2 (Homo sapiens, UniProt Q14145). As to the kind of experiment: Inhibition of kelch domain of Keap1 (unknown origin) interaction to high affinity ETGE motif from Nrf2 by fluorescence polarization assay. It is filed as protein assay. The method in brief:
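Competitive fluorescence polarization, dose-response format. Keap1 Kelch domain with fluorescein-labelled Nrf2 ETGE peptide FITC-β-DEETGEF-OH. EC50 derived from dose-response curves.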

Series [11] concerns the target T2, Keap1/Nrf2 (Homo sapiens). The series is described as follows: Inhibition of mCherry labeled Keap1 interaction to DLG motif from Nrf2 in human HEK293 cells at 10 uM by FRET based assay. It is filed as cell-based. In a few lines: as §2
In series [12] the target is T1, Nuclear factor erythroid 2-related factor 2 (Mus musculus). As to the kind of experiment: Activation of Nrf2 in mouse Hepa1c1c7 cells assessed as increase of HO-1 expression at 10 uM after 6 hrs by Western blot analysis. It is filed as cell-based. The method in brief:
as §1

The target is the same in series [13]. The series is described as follows: Activation of Nrf2 in mouse Hepa1c1c7 cells assessed as increase of NQO1 expression at 10 uM measured before 24 hrs by Western blot analysis. It is filed as cell-based. In a few lines: as §1
The species entered for series [14] is Mus musculus. As to the kind of experiment: Increase of Nrf2 protein level in mouse Hepa1c1c7 cells at 10 uM by Western blot analysis. It is filed as functional, cell-based. Particulars: TDE = time-dependent effect. The method in brief:
as §1

Keap1/Nrf2, sequence (Q16236 whole entry, the tested form may be a part): as the sequence (Q16236 whole entry, looked up) above
Keap1/Nrf2, sequence (Q14145 whole entry, the tested form may be a part): as the sequence (Q14145 whole entry, the tested form may be a part) above

Turning to `O=[N+]([O-])c1cccc(-c2cn(-c3cccc(I)c3)nn2)c1`, the selectivity ratio in series [1] was above 1000. In addition, the CD in [2] came to 0.6 µM. Also, the outcome (in series [3]; in the series listed under Mus musculus [4]; in the series listed under Mus musculus [9]; in [12]) was Active. Moreover, the inhibition result in series [5] is “inactive”. Further, the viability at 200 µM in series [6] was 100%. The compound further showed an inhibition in series [7] of 67.2%. In series [8], the fold change (FC) was determined as 4. Moreover, the inhibition result in series [10] and in series [11] was “Active” in each case. This compound showed a pEC50 at Keap1/Nrf2 of 5.15. In addition, in series [13], the result was inactive. Further, in the series listed under Mus musculus [14], the Activity result is “tde”.

Source of the values: ChEMBL document CHEMBL3616400, “Design, Synthesis, and Evaluation of Triazole Derivatives That Induce Nrf2 Dependent Gene Products and Inhibit the Keap1-Nrf2 Protein-Protein Interaction” (J Med Chem, 2015).
